{"source": "the M2OR odorant receptor database", "data": [{"biological_target": "UniProt Q9WVD9", "sequence (Q9WVD9 as listed by the source)": "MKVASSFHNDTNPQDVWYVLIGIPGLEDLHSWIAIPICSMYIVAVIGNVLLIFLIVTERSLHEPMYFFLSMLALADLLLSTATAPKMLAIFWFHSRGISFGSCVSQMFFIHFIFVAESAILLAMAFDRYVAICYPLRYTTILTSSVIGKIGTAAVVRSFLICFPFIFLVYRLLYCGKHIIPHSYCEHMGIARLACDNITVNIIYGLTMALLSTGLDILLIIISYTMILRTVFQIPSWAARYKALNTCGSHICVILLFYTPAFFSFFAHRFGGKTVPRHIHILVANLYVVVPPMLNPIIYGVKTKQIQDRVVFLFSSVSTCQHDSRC", "conditions": "stereoisomer not certain", "method_in_brief": "(§1)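 Whether a receptor–molecule pair is responsive (active) rests on the original authors' judgment that its measured signal was statistically different from baseline. Pairs without that judgment are non-responsive (inactive). Sources used varied assay methods, commonly transient luciferase assays in mammalian cell lines.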", "values": [{"smiles": "C=CCOC(=O)Cc1ccccc1", "odorant receptor agonist call": "inactive"}, {"smiles": "CCC1CCC(=O)O1", "note": "(stereo not drawn)", "odorant receptor agonist call": "inactive"}, {"smiles": "C=CCc1ccccc1", "odorant receptor agonist call": "inactive"}, {"smiles": "O=c1cc(O)c2ccccc2o1", "odorant receptor agonist call": "inactive"}]}, {"biological_target": "T1, UniProt Q9WVN5", "T1 sequence (whole entry)": "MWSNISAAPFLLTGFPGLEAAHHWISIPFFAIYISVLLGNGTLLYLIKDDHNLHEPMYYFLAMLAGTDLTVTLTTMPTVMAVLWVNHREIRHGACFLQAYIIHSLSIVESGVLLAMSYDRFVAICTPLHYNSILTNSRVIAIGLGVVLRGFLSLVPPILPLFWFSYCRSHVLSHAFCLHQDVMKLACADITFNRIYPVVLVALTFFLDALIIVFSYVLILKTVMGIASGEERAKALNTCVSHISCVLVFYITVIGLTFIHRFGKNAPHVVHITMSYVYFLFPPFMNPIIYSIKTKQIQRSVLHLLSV", "conditions": "stereoisomer not certain", "method_in_brief": "as §1", "values": [{"smiles": "C=CCOC(=O)Cc1ccccc1", "odorant receptor agonist call": "active"}, {"smiles": "CCC1CCC(=O)O1", "note": "(stereo not drawn)", "odorant receptor agonist call": "inactive"}, {"smiles": "C=CCc1ccccc1", "odorant receptor agonist call": "inactive"}, {"smiles": "O=c1cc(O)c2ccccc2o1", "odorant receptor agonist call": "inactive"}]}]}
